Reference: PMC9322249 (Journal of Food and Drug Analysis, 2017)

How the values were obtained:
[1] = Oxygen radical absorption capacity; settings: TEAC units; X = EO or compound
Procedure, shortened: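 Peroxyl radical (ROO) scavenging by the oils and individual components, following a published ORAC method, in triplicate. Data are mean ± SD, with significance by ANOVA/Tukey's HSD (p < 0.05).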

Reducing power = settings: AAE units; X = EO or compound
Procedure, shortened: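 Reduction of potassium ferricyanide by the oils and individual components, by a published method, in triplicate. Results are reported as ascorbic acid equivalents per volume of EO, mean ± SD, with ANOVA/Tukey's HSD (p < 0.05).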

[2] = Thiobarbituric acid reactive substances; settings: BHTE units; X = EO or compound
Procedure, shortened: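 TBARS formation by oxidation measured in soybean lecithin homogenate as lipid-rich medium, by a published method, in triplicate. Values are expressed as μmol BHTE/mL EO, mean ± SD, with ANOVA/Tukey's HSD (p < 0.05).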

[3] = ABTS radical cation bleaching assay; settings: TEAC units; X = EO or compound
Procedure, shortened: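 ABTS radical cation (ABTS•+) bleaching by essential oils and their individual components, run in triplicate by a published method. Results are given as mean ± SD, compared by ANOVA with Tukey's HSD (p < 0.05).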

Chelating power = settings: for ChP: EDTAE units, X = EO or compound
Procedure, shortened: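 Ferrous ion chelation by essential oils and their major components, by a published method, in triplicate. Results are expressed as EDTA equivalents per volume of EO, mean ± SD, with ANOVA/Tukey's HSD (p < 0.05).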

[4] = DPPH radical scavenging capacity; settings: TEAC units; X = EO or compound
Procedure, shortened: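 DPPH radical scavenging by essential oils and individual components, by a published method, in triplicate. Values are expressed as μmol TE/mL EO and given as mean ± SD, with ANOVA/Tukey's HSD at p < 0.05.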

[5] = target: T1, lipoxygenase (LOX) (linoleate:oxygen oxidoreductase, EC 1.13.11.12) (Glycine max, UniProt P08170); assay: Lipoxygenase; type: biochemical, Glycine max (soybean); settings: soybean LOX, linoleic acid substrate, 25 °C; mean ± SD
T1 sequence (P08170 1-839): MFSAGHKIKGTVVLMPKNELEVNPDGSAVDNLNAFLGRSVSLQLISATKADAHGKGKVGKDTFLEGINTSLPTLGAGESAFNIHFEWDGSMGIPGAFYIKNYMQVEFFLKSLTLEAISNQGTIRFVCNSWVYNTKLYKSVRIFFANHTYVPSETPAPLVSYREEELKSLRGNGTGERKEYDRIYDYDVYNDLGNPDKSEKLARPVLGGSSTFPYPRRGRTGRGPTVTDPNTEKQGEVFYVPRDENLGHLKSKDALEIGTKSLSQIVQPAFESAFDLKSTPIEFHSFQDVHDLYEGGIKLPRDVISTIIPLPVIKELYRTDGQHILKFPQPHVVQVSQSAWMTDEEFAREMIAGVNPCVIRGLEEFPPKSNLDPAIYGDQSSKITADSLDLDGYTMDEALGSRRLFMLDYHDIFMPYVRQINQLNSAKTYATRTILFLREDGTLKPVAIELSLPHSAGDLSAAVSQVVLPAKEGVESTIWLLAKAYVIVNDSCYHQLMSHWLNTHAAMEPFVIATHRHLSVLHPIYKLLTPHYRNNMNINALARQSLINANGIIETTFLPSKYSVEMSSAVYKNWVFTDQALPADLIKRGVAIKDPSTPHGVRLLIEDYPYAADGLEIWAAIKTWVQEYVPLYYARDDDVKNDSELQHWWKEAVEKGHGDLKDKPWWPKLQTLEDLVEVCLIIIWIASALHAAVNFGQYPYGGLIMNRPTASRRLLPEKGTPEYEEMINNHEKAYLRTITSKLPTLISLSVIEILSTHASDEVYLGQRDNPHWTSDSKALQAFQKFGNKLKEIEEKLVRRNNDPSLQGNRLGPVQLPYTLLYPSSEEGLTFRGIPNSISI

SMILES	ORAC [1]	RdP (Reducing power)	TBARS [2]	ABTS [3]	ChP (Chelating power)	DPPH [4]	LOX inhibitory activity, IC50 of main commercially available compounds [5]	Chelating power (ChP), result in words (Chelating power)
CC(=O)OC1CC2CCC1(C)C2(C)C (stereo not drawn) [bornyl acetate]	N/D (Activity lower than 0.05 units at a maximum assay concentration of 100 mM)	N/D (Activity lower than 0.05 units at a maximum assay concentration of 100 mM)	N/D (Activity lower than 0.05 units at a maximum assay concentration of 100 mM)	N/D (Activity lower than 0.05 units at a maximum assay concentration of 100 mM)	0.1 ± 0.0 μmol EDTAE/mL X	N/D (Activity lower than 0.05 units at a maximum assay concentration of 100 mM)	75 ± 3 μL (Compound)/L	
Cc1ccc(C(C)C)cc1 [p-cymene]	N/D (Activity lower than 0.05 units at a maximum assay concentration of 100 mM)	N/D (Activity lower than 0.05 units at a maximum assay concentration of 100 mM)	N/D (Activity lower than 0.05 units at a maximum assay concentration of 100 mM)	0.6 ± 0.0 μmol TE/mL X	124.7 ± 9.8 μmol EDTAE/mL X	N/D (Activity lower than 0.05 units at a maximum assay concentration of 100 mM)	79 ± 5 μL (Compound)/L	high chelating activity
C=C(C)[C@H]1CC=C(C)CC1 [limonene]	0.8 ± 0.1 μmol TE/μL X	N/D (Activity lower than 0.05 units at a maximum assay concentration of 100 mM)	N/D (Activity lower than 0.05 units at a maximum assay concentration of 100 mM)	3.6 ± 0.2 μmol TE/mL X	36.7 ± 2.3 μmol EDTAE/mL X	N/D (Activity lower than 0.05 units at a maximum assay concentration of 100 mM)	58 ± 5 μL (Compound)/L	
CC12CCC(CC1=O)C2(C)C (stereo not drawn) [camphor]	N/D (Activity lower than 0.05 units at a maximum assay concentration of 100 mM)	N/D (Activity lower than 0.05 units at a maximum assay concentration of 100 mM)	N/D (Activity lower than 0.05 units at a maximum assay concentration of 100 mM)	N/D (Activity lower than 0.05 units at a maximum assay concentration of 100 mM)	N/D (Activity lower than 0.05 units at a maximum assay concentration of 100 mM)	N/D (Activity lower than 0.05 units at a maximum assay concentration of 100 mM)	422 ± 13 μL (Compound)/L	
Cc1ccc(C(C)C)c(O)c1 [thymol]	2.1 ± 0.1 μmol TE/μL X	3353.9 ± 133.4 μmol AAE/L X	869.4 ± 255.2 μmol BHTE/mL X	6897.1 ± 225.0 μmol TE/mL X	N/D (Activity lower than 0.05 units at a maximum assay concentration of 100 mM)	34.9 ± 2.1 μmol TE/mL X	23 ± 2 μL (Compound)/L	do not show any ChP
C=CC(C)(O)CCC=C(C)C (stereo not drawn) [linalool]	1.9 ± 0.1 μmol TE/μL X	N/D (Activity lower than 0.05 units at a maximum assay concentration of 100 mM)	N/D (Activity lower than 0.05 units at a maximum assay concentration of 100 mM)	0.4 ± 0.0 μmol TE/mL X	541.6 ± 32.7 μmol EDTAE/mL X	N/D (Activity lower than 0.05 units at a maximum assay concentration of 100 mM)	599 ± 8 μL (Compound)/L	high ChP
